Most compounds without a hit are left out; they make up all but 4.2% or so of the library.
TAAR1 antagonist: human TAAR1 antagonists, primary screen, Fluo-8 calcium fluorescence, CHO RD-HGA16 cells. Trace amine-associated receptor 1 (Homo sapiens), Q96RJ0. inhibition, % at 3 µM. antagonist. AID 624466, 2012. 1.5% of 360,000 active;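 active = inhibition above a per-plate cutoff, the mean inhibition of test compounds on that plate plus 3 SD, cut at about 49% in these data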;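 also: 0% = DMSO plus EC80 beta-PEA response and 100% = DMSO alone without agonist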
Target sequence (Q96RJ0 whole entry, looked up): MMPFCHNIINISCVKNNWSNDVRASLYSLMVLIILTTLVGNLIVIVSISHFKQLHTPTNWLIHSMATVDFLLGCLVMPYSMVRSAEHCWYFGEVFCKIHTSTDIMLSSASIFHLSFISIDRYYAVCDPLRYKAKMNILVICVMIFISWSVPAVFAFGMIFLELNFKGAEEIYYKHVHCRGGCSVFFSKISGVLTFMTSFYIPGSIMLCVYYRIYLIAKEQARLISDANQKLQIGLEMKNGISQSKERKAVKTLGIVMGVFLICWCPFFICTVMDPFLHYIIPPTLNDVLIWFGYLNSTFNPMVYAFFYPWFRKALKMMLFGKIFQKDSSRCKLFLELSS
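Material: RD-HGA16 CHO cells with stable hTAAR1 and Gα16; Dosing: single nominal final test compound concentration of 3 µM; Schedule: seeding 17-24 h prior, 75-min 37 °C, 30-min RT dye loading; Detection: kinetic Fluo-8 calcium fluorescence measurement; Measure: % inhibition from peak post-agonist over basal fluorescence ratio; Benchmarks: vehicle and agonist controls.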
CHO parental Ca: ATP-evoked calcium signal inhibitors, parental CHO, primary screen, counter-screen for OX1R antagonist project, cell-based, fluorescence, Fluo-8 calcium dye; 0.63% of 330,000 active; inhibition, % at 5.6 µM; AID 463079, 2010; parental CHO-K1, ATP-induced calcium, Fluo-8 fluorescence;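 active = inhibition above that plate's mean sample inhibition plus 3 SD, cut at about 26% in these data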;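 also: 0% = ATP-challenged DMSO wells and 100% = DMSO wells without ATP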
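Test system: untransfected parental CHO cell line; also added: ATP stimulus; dosing: 5.6 µM, single dose; signal: calcium-sensitive Fluo-8 fluorescence; measure: percent inhibition of ATP-evoked calcium rise, normalized to controls; benchmarks: low control ATP plus DMSO, high control DMSO only; replication: one well per compound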
GalR3 antagonist: GalR3 antagonists in HEK293 cells, primary screen, cell-based, fluorescence readout; Galanin receptor type 3 (Homo sapiens), O60755; HEK293 GalR3-CNG cAMP membrane potential fluorescence; galR3 body fused to GalR1 C-terminus; inhibition, % at 3 µM; 0.44% of 360,000 active;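 active = inhibition above the screen-wide average plus 3 SD, cut at about 13% in these data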;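 also: forskolin and galanin both at EC90 stimulate the cells; cAMP rise reported by CNG channel membrane potential dye signal; 0% = forskolin plus galanin with DMSO and 100% = forskolin alone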
Target sequence (O60755 1-299 limits assumed): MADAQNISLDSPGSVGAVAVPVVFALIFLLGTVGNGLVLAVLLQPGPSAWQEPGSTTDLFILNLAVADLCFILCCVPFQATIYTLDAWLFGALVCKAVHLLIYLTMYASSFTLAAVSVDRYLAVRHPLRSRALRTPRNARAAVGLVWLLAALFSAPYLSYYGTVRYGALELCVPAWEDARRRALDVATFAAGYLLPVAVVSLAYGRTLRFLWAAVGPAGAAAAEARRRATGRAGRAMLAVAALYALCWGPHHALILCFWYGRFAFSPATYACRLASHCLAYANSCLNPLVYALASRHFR
TAAR1 ag: human TAAR1 agonists, primary screen, Fluo-8 calcium fluorescence, CHO RD-HGA16 cells; Trace amine-associated receptor 1 (Homo sapiens), Q96RJ0; vehicle wells 0%, saturating PEA agonist 100%; activation, % at 3 µM; 0.99% of 360,000 active;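 active = activation above the mean activation of all test compounds in the run plus 3 SD, cut at about 38% in these data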
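test system = CHO RD-HGA16 cells carrying human TAAR1 plus Gα16 | schedule = 17-24 h seeding, 75 min 37 °C dye, 30 min RT | compound dosing = 3 µM single concentration | control set = DMSO and PEA EC100 | replicates = n 1 | signal = Fluo-8 fluorescence, 5 s baseline then 140 s kinetic read | measure = percent activation vs PEA EC100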
OX1R antag-1: OX1R (HCRTR1) antagonists, primary screen, fluorescence, CHO/OX1R cells, Fluo-8 calcium, orexin A | Orexin/Hypocretin receptor type 1 (Homo sapiens), O43613 | inhibition, % at 5 µM | Fluo-8 calcium fluorescence | 0.43% of 330,000 active;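 active = inhibition above its plate's threshold, mean inhibition of all tested compounds on the plate plus 3 SD, cut at about 37% in these data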;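 also: 0% = orexin A challenge wells and 100% = SB-334867-A antagonist wells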
OX1R antag-2: antagonists of human orexin 1 receptor (OX1R). Orexin/Hypocretin receptor type 1 (Homo sapiens), O43613. OX1R-expressing cells, FRET antagonist read-out. inhibition, % at 6.6 µM. 1.8% of 330,000 active. AID 485270, 2010; in the data active = inhibition mostly above about 38%, no sharp cut-off; inactive = mostly below about 40%;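 also: 0% = agonist challenge alone and 100% = reference antagonist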
OX1R Ca confirm: OX1R (HCRTR1) antagonists, confirmation, fluorescence, CHO/OX1R cells, Fluo-8 calcium, orexin A. shares compounds with OX1R antag-1. orexin A calcium Fluo-8 fluorescence. inhibition, % at 5 µM. AID 492963, 2010. 38% of 1,100 active; in the data active = inhibition above about 29%;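 also: 0% = agonist challenge alone and 100% = reference antagonist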
CHO Ca counter: ATP-evoked calcium inhibition in parental CHO, counter-screen for OX1R antagonist project, cell-based, fluorescence, CHO-K1, triplicate; inhibition, % at 5.6 µM; 9.3% of 1,100 active; ATP-induced calcium, Fluo-8 fluorescence; shares compounds with OX1R antag-1;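 active = inhibition above a per-plate limit, the mean inhibition of that plate's test compounds plus 3 SD, cut at about 25% in these data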;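 also: 0% = ATP challenge with DMSO and 100% = DMSO without ATP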
OX1R HTRF conf: OX1R (HCRTR1) antagonists, confirmation, cell-based, HTRF. shares compounds with OX1R antag-2. OX1R-expressing cells, HTRF antagonist assay. inhibition, % at 6.6 µM. 49% of 1,800 active; in the data active = inhibition above about 55%;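 also: CHO cells expressing OX1R stimulated with orexin A at about EC80; 0% = agonist challenge alone and 100% = reference antagonist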
CHO-K1 HTRF: signal inhibition in parental CHO-K1 cells, counter-screen for OX1R antagonist project, cell-based, HTRF. shares compounds with OX1R antag-2. HTRF counterscreen. inhibition, % at 6.6 µM. 48% of 1,800 active. AID 493232, 2011; in the data active = inhibition above about 17%;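 also: 0% = agonist challenge with vehicle and 100% = vehicle alone without agonist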
* = called active by the depositor; / = no result shown.

SMILES | TAAR1 antagonist | CHO parental Ca | GalR3 antagonist | TAAR1 ag | OX1R antag-1 | OX1R antag-2 | OX1R Ca confirm | CHO Ca counter | OX1R HTRF conf | CHO-K1 HTRF
COc1ccc(-c2csc(NC(=O)CS(=O)(=O)c3ccc(F)cc3)n2)cc1OC | 15 | 14 | -3 | 14 | 28 | 76* | 15 | -2 | 25 | 4
Cc1cc(C)c(C(=O)NCCCN2CCOCC2)c(C)c1 | -1 | -7 | -6 | 1 | 5 | 11 | / | / | / | /
CC(CSc1nc2ccccc2s1)Cn1c(N2CCCC2)nc2c1c(=O)[nH]c(=O)n2C (configuration not stated) | 9 | -19 | 0 | 5 | 61* | 94* | 35* | -18 | 87* | -2
COc1ccc(F)c(-c2nc(CN3CCN(C(=O)c4ccco4)CC3)c(C)o2)c1 | -10 | -20 | 0 | -2 | -13 | 8 | / | / | / | /
S=C1NC[C@H](Cc2ccccc2)N1CC1CCN(CCCCc2ccccc2)CC1 | 3 | / | -9 | 2 | / | / | / | / | / | /
COCCn1nnnc1C(CC(C)C)N1CCN(c2cccc(OC)c2)CC1 (configuration not stated) | -9 | / | -3 | 13 | / | / | / | / | / | /
CSc1nnc(C)c(/C=C/Nc2ccc(Cl)cc2)n1 | 9 | -20 | -1 | 37 | -21 | 19 | / | / | / | /
CC(Sc1nnc2ccccn12)C(=O)Nc1ccc(N2CCOCC2)cc1 (configuration not stated) | 6 | -4 | -4 | 1 | 0 | 8 | / | / | / | /
CN(Cc1c(C(=O)N/N=C/c2ccccc2)nnn1-c1nonc1N)c1ccccc1 | 8 | -12 | -7 | 2 | 58* | 72* | 36* | 0 | 83* | 4
O=C(Nc1cccc(F)c1)C1CCCN1S(=O)(=O)c1cccc2cccnc12 (configuration not stated) | -28 | -5 | -4 | 0 | 27 | 71* | 31* | -5 | 89* | 2
CC(C)C[C@H](NC(=O)[C@@H]1Cc2ccccc2CN1)C(=O)Nc1ccc(C(C)C)cc1 | 6 | -22 | 0 | 6 | -32 | 6 | / | / | / | /
O=S(=O)(Nc1cc(S(=O)(=O)N2CCCC2)ccc1O)c1ccc(Cl)s1 | -4 | / | 2 | 3 | / | / | / | / | / | /
CCn1cc(CNC(=O)c2ccc(OC3CCN(Cc4ccccn4)CC3)cc2)cn1 | -4 | -12 | -3 | 2 | -7 | 5 | / | / | / | /
O=C(NNC(=O)c1ccc(Cl)cc1Cl)c1ccncc1 | 3 | -11 | -4 | 6 | -8 | 2 | / | / | / | /
COc1ccc(NC(=O)CN(C)CC(=O)NC(=O)NC2CCCCC2)cc1 | -10 | -18 | -4 | 2 | -8 | 6 | / | / | / | /
Cc1cc(NC(=O)Cc2ccsc2)ccc1Br | -11 | 0 | -8 | 0 | -19 | 10 | / | / | / | /
Cc1nn(C)c(C)c1N=Cc1c(O)ccc2ccccc12 | -4 | -14 | -5 | 9 | 43* | 83* | 1 | -3 | 77* | 11
O=c1c2ccccc2oc2cc(-c3ccc4[nH]ccc4c3)ccc12 | 21 | -5 | -2 | 14 | 67* | 88* | 76* | 3 | 88* | 5
Cc1nc2ccc(NC(=O)c3oc4ccc(F)cc4c3C)cc2s1 | / | -9 | / | / | 72* | 100* | 59* | -11 | 93* | 13
Cc1cccc(C(C)C)c1NC(=O)CSc1cccc[n+]1[O-] | -13 | -6 | -7 | 2 | -18 | 9 | / | / | / | /
CN(CC(=O)Nc1ccc(Cl)c(C(F)(F)F)c1)C(=O)Cc1ccsc1 | 40 | 11 | 2 | 20 | 28 | 50* | -3 | -19 | 29 | -23
CC(C)(C)C(=O)Nc1sc2c(c1-c1nc3ccccc3[nH]1)CCCC2 | -8 | -29 | -7 | 4 | 80* | 56* | 14 | -8 | 56* | 1
CCSc1nc2sc3c(c2c(=O)[nH]1)CCc1ccccc1-3 | -2 | -10 | -5 | 3 | -37 | 9 | / | / | / | /
CCOCCCNCC(O)c1ccccc1 (configuration not stated) | 6 | -5 | -2 | 24 | -10 | 22 | / | / | / | /
COc1cc(CCCN2CCNC[C@@H]2c2ccccc2)cc(OC)c1OC | 8 | -17 | 2 | 2 | -31 | 4 | / | / | / | /
SMILES | TAAR1 antagonist | CHO parental Ca | GalR3 antagonist | TAAR1 ag | OX1R antag-1 | OX1R antag-2 | OX1R Ca confirm | CHO Ca counter | OX1R HTRF conf | CHO-K1 HTRF
COc1ccccc1C(=O)Nc1nnc(-c2ccco2)s1 | 11 | -31 | -1 | 4 | 55* | 59* | 12 | -1 | 56* | 6
O=C(Nc1ncccn1)c1ccc([N+](=O)[O-])cc1Cl | -7 | 6 | -7 | 3 | -6 | 35 | / | / | / | /
NNC(=O)c1cc2sccc2s1 | 6 | -27 | -4 | 3 | 91* | 87* | 1 | 18 | 22 | 4
CN(/N=C/c1cc([N+](=O)[O-])ccc1O)c1ccccc1 | 17 | -17 | -4 | 7 | 50* | 73* | 48* | -14 | 93* | -4
COc1ccc(NC(=O)C2=CC(c3ccc(C)cc3)=NS(=O)(=O)N2C)cc1OC | 1 | 3 | / | 4 | -7 | 14 | / | / | / | /
O=C(CSc1ccc(Br)c2cccc(Cl)c12)Nc1ccc(S(=O)(=O)Nc2nccs2)cc1 | -16 | 1 | 1 | 1 | 80* | 97* | 74* | -3 | 90* | 9
O=C(Nc1ccc(Cl)c(Cl)c1)c1cccc(S(=O)(=O)NCc2cccnc2)c1 | 25 | -3 | 5 | 35 | 36 | 67* | 38* | 55* | 77* | 5

Screens: PubChem, The Scripps Research Institute Molecular Screening Center
